In ChEMBL document CHEMBL3046406, “Herbicidal potential of ophiobolins produced by Drechslera gigantea” (2006):
Calls of active or inactive are those of the source.

Tests used:
Format in all cases: functional
Sonchus oleraceus [1] = assay: Herbicidal activity against Sonchus oleraceus assessed as diameter of leaf necrosis at 50 ug/ml measured after 2 days post-compound treatment by leaf puncture assay
How it was run: (§1)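 Detached leaf segments (about 5 cm) from young greenhouse-grown plants, each with a superficial puncture lesion (0.5 mm) made by glass capillary. Compound dissolved in DMSO, diluted with distilled water (final DMSO 2%), 8 µL droplet applied. Segments held on moist filter paper at 25 °C under continuous fluorescent light (10000 lux). DMSO droplets as control. Necrosis scored visually on a 0–3 scale at day 2.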

Sonchus oleraceus [2] = assay: Herbicidal activity against Sonchus oleraceus assessed as diameter of leaf necrosis at 100 ug/ml measured after 2 days post-compound treatment by leaf puncture assay; how it was run: as §1
Sonchus oleraceus [3] = assay: Herbicidal activity against Sonchus oleraceus assessed as diameter of leaf necrosis at 250 ug/ml measured after 2 days post-compound treatment by leaf puncture assay; how it was run: as §1
Diplotaxis erucoides [4] = assay: Herbicidal activity against Diplotaxis erucoides assessed as diameter of leaf necrosis at 50 ug/ml measured after 2 days post compound treatment by leaf puncture assay; how it was run: as §1
Diplotaxis erucoides [5] = assay: Herbicidal activity against Diplotaxis erucoides assessed as diameter of leaf necrosis at 100 ug/ml measured after 2 days post compound treatment by leaf puncture assay; how it was run: as §1
Convolvulus arvensis [6] = assay: Herbicidal activity against Convolvulus arvensis assessed as diameter of leaf necrosis at 50 ug/ml measured after 2 days post compound treatment by leaf puncture assay; how it was run: as §1
Convolvulus arvensis [7] = assay: Herbicidal activity against Convolvulus arvensis assessed as diameter of leaf necrosis at 100 ug/ml measured after 2 days post compound treatment by leaf puncture assay; how it was run: as §1
Convolvulus arvensis [8] = assay: Herbicidal activity against Convolvulus arvensis assessed as diameter of leaf necrosis at 250 ug/ml measured after 2 days post compound treatment by leaf puncture assay; how it was run: as §1
Chenopodium album [9] = assay: Herbicidal activity against Chenopodium album assessed as diameter of leaf necrosis at 50 ug/ml measured after 2 days post compound treatment by leaf puncture assay; how it was run: as §1
Chenopodium album [10] = assay: Herbicidal activity against Chenopodium album assessed as diameter of leaf necrosis at 250 ug/ml measured after 2 days post compound treatment by leaf puncture assay; how it was run: as §1
Chenopodium album [11] = assay: Herbicidal activity against Chenopodium album assessed as diameter of leaf necrosis at 100 ug/ml measured after 2 days post compound treatment by leaf puncture assay; how it was run: as §1
Amaranthus retroflexus [12] = assay: Herbicidal activity against Amaranthus retroflexus assessed as diameter of leaf necrosis at 50 ug/ml measured after 2 days post compound treatment by leaf puncture assay; how it was run: as §1
Amaranthus retroflexus [13] = assay: Herbicidal activity against Amaranthus retroflexus assessed as diameter of leaf necrosis at 250 ug/ml measured after 2 days post compound treatment by leaf puncture assay; how it was run: as §1
Amaranthus retroflexus [14] = assay: Herbicidal activity against Amaranthus retroflexus assessed as diameter of leaf necrosis at 100 ug/ml measured after 2 days post compound treatment by leaf puncture assay; how it was run: as §1
Setaria viridis [15] = assay: Herbicidal activity against Setaria viridis assessed as diameter of leaf necrosis at 50 ug/ml measured after 2 days post compound treatment by leaf puncture assay; how it was run: as §1
Setaria viridis [16] = assay: Herbicidal activity against Setaria viridis assessed as diameter of leaf necrosis at 100 ug/ml measured after 2 days post compound treatment by leaf puncture assay; how it was run: as §1
Setaria viridis [17] = assay: Herbicidal activity against Setaria viridis assessed as diameter of leaf necrosis at 250 ug/ml measured after 2 days post compound treatment by leaf puncture assay; how it was run: as §1
Bromus sterilis [18] = assay: Herbicidal activity against Bromus sterilis assessed as diameter of leaf necrosis at 250 ug/ml measured after 2 days post compound treatment by leaf puncture assay; how it was run: as §1
[19] = system: Avena sterilis subsp. ludoviciana; assay: Herbicidal activity against Avena sterilis subsp. ludoviciana assessed as diameter of leaf necrosis at 50 ug/ml measured after 2 days post compound treatment by leaf puncture assay; how it was run: as §1
[20] = system: Avena sterilis subsp. ludoviciana; assay: Herbicidal activity against Avena sterilis subsp. ludoviciana assessed as diameter of leaf necrosis at 100 ug/ml measured after 2 days post compound treatment by leaf puncture assay; how it was run: as §1
[21] = system: Avena sterilis subsp. ludoviciana; assay: Herbicidal activity against Avena sterilis subsp. ludoviciana assessed as diameter of leaf necrosis at 250 ug/ml measured after 2 days post compound treatment by leaf puncture assay; how it was run: as §1
Diplotaxis erucoides [22] = assay: Herbicidal activity against Diplotaxis erucoides assessed as diameter of leaf necrosis at 250 ug/ml measured after 2 days post compound treatment by leaf puncture assay; how it was run: as §1
Phalaris canariensis [23] = assay: Herbicidal activity against Phalaris canariensis assessed as diameter of leaf necrosis at 50 ug/ml measured after 2 days post compound treatment by leaf puncture assay; how it was run: as §1
Phalaris canariensis [24] = assay: Herbicidal activity against Phalaris canariensis assessed as diameter of leaf necrosis at 100 ug/ml measured after 2 days post compound treatment by leaf puncture assay; how it was run: as §1
Phalaris canariensis [25] = assay: Herbicidal activity against Phalaris canariensis assessed as diameter of leaf necrosis at 250 ug/ml measured after 2 days post compound treatment by leaf puncture assay; how it was run: as §1
Oloptum miliaceum [26] = assay: Herbicidal activity against Piptatherum miliaceum assessed as diameter of leaf necrosis at 50 ug/ml measured after 2 days post compound treatment by leaf puncture assay; how it was run: as §1
Oloptum miliaceum [27] = assay: Herbicidal activity against Piptatherum miliaceum assessed as diameter of leaf necrosis at 100 ug/ml measured after 2 days post compound treatment by leaf puncture assay; how it was run: as §1
Oloptum miliaceum [28] = assay: Herbicidal activity against Piptatherum miliaceum assessed as diameter of leaf necrosis at 250 ug/ml measured after 2 days post compound treatment by leaf puncture assay; how it was run: as §1
Echinochloa crus-galli [29] = assay: Herbicidal activity against Echinochloa crus-galli (barnyard grass) assessed as diameter of leaf necrosis at 50 ug/ml measured after 2 days post compound treatment by leaf puncture assay; how it was run: as §1
Echinochloa crus-galli [30] = assay: Herbicidal activity against Echinochloa crus-galli (barnyard grass) assessed as diameter of leaf necrosis at 100 ug/ml measured after 2 days post compound treatment by leaf puncture assay; how it was run: as §1
Echinochloa crus-galli [31] = assay: Herbicidal activity against Echinochloa crus-galli (barnyard grass) assessed as diameter of leaf necrosis at 250 ug/ml measured after 2 days post compound treatment by leaf puncture assay; how it was run: as §1
Digitaria sanguinalis [32] = assay: Herbicidal activity against Digitaria sanguinalis (hairy crabgrass) assessed as diameter of leaf necrosis at 50 ug/ml measured after 2 days post compound treatment by leaf puncture assay; how it was run: as §1
Digitaria sanguinalis [33] = assay: Herbicidal activity against Digitaria sanguinalis (hairy crabgrass) assessed as diameter of leaf necrosis at 100 ug/ml measured after 2 days post compound treatment by leaf puncture assay; how it was run: as §1
Digitaria sanguinalis [34] = assay: Herbicidal activity against Digitaria sanguinalis (hairy crabgrass) assessed as diameter of leaf necrosis at 250 ug/ml measured after 2 days post compound treatment by leaf puncture assay; how it was run: as §1
Cynodon dactylon [35] = assay: Herbicidal activity against Cynodon dactylon assessed as diameter of leaf necrosis at 50 ug/ml measured after 2 days post compound treatment by leaf puncture assay; how it was run: as §1
Cynodon dactylon [36] = assay: Herbicidal activity against Cynodon dactylon assessed as diameter of leaf necrosis at 100 ug/ml measured after 2 days post compound treatment by leaf puncture assay; how it was run: as §1
Cynodon dactylon [37] = assay: Herbicidal activity against Cynodon dactylon assessed as diameter of leaf necrosis at 250 ug/ml measured after 2 days post compound treatment by leaf puncture assay; how it was run: as §1
Bromus sterilis [38] = assay: Herbicidal activity against Bromus sterilis assessed as diameter of leaf necrosis at 50 ug/ml measured after 2 days post compound treatment by leaf puncture assay; how it was run: as §1
Bromus sterilis [39] = assay: Herbicidal activity against Bromus sterilis assessed as diameter of leaf necrosis at 100 ug/ml measured after 2 days post compound treatment by leaf puncture assay; how it was run: as §1

Measured: Activity

CC(C)=C[C@H]1C[C@H](C)[C@]2(CC[C@]3(C)C[C@@H]4C(C)=CC(=O)[C@H]4/C(CO)=C\C[C@H]32)O1
inactive: all assays above
